Activity calls are given as the source filed them. The rule behind the calls is not given here.
Columns and labels:
[1] = molecular target: Glycogen synthase kinase-3 beta (Homo sapiens) (UniProt P49841); test: Inhibition of GSK3-beta expressed in H10075 yeast assessed as growth inhibition at 5 ug/disk after 72 hrs at 37 degreeC by disc diffusion method
How it was run: (§1)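 Yeast gsk-3 null strain H10075 (mck1 mds1 mrk1 yol128c disrupted) carrying cloned human GSK-3β on pKT10; grown 2 days at 37 °C in SC minus uracil, then seeded into SC minus uracil agar pH 5.6. Compounds applied on filter disks (20, 10, 5, 2.5 µg per disk); plates incubated 72 h at 25 and 37 °C; zone of inhibition diameter read; duplicate.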

[2] = molecular target: Glycogen synthase kinase-3 beta (Homo sapiens) (UniProt P49841); test: Inhibition of GSK3-beta expressed in H10075 yeast assessed as growth inhibition at 2.5 ug/disk after 72 hrs at 37 degreeC by disc diffusion method; how it was run: as §1
[3] = molecular target: Glycogen synthase kinase-3 beta (Homo sapiens) (UniProt P49841); test: Inhibition of GSK3-beta expressed in H10075 yeast assessed as growth inhibition at 2.5 ug/disk after 72 hrs at 24 degreeC by disc diffusion method
[4] = molecular target: Glycogen synthase kinase-3 beta (Homo sapiens) (UniProt P49841); test: Inhibition of GSK3-beta expressed in H10075 yeast assessed as growth inhibition at 5 ug/disk after 72 hrs at 24 degreeC by disc diffusion method
[5] = molecular target: Glycogen synthase kinase-3 beta (Homo sapiens) (UniProt P49841); test: Inhibition of GSK3-beta expressed in H10075 yeast assessed as growth inhibition at 20 ug/disk after 72 hrs at 25 degreeC by disc diffusion method; how it was run: as §1
[6] = molecular target: Glycogen synthase kinase-3 beta (Homo sapiens) (UniProt P49841); test: Inhibition of GSK3-beta expressed in H10075 yeast assessed as growth inhibition at 10 ug/disk after 72 hrs at 24 degreeC by disc diffusion method
[7] = molecular target: Glycogen synthase kinase-3 beta (Homo sapiens) (UniProt P49841); test: Inhibition of GSK3-beta expressed in H10075 yeast assessed as growth inhibition at 10 ug/disk after 72 hrs at 37 degreeC by disc diffusion method
How it was run: (§2)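 Yeast gsk-3 null strain H10075 (mck1, mds1, mrk1, yol128c disrupted) carrying pKT10-GSK-3β. Grown 2 days at 37 °C in SC minus uracil broth, then seeded into SC minus uracil agar, pH 5.6. Samples on filter disks, screened at 20 µg/disk, actives retested down to 2.5 µg/disk. Plates held 72 h at both 25 and 37 °C. Zone of inhibition read; duplicates.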

[8] = molecular target: Glycogen synthase kinase-3 beta (Homo sapiens) (UniProt P49841); test: Inhibition of GSK3-beta expressed in H10075 yeast assessed as growth inhibition at 20 ug/disk after 72 hrs at 37 degreeC by disc diffusion method; how it was run: as §2

Chain of Glycogen synthase kinase-3 beta (Homo sapiens) (P49841 whole entry, looked up, the tested form may be a part): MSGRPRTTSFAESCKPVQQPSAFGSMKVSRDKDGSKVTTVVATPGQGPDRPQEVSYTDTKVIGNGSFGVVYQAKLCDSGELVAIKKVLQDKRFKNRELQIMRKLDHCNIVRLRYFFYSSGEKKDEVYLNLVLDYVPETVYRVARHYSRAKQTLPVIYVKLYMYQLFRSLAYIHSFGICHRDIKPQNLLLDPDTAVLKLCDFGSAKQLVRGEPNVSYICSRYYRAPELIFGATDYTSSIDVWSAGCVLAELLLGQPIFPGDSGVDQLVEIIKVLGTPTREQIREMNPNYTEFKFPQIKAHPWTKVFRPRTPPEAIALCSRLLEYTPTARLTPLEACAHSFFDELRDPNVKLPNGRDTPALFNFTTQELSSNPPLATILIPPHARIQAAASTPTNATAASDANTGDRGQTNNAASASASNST

Row | SMILES | inhibition zone (IZ) [1] [mm] | inhibition zone (IZ) [2] | inhibition zone (IZ) [3] | inhibition zone (IZ) [4] | inhibition zone (IZ) [5] [mm] | inhibition zone (IZ) [6] | inhibition zone (IZ) [7] [mm] | inhibition zone (IZ) [8] [mm]
1 | C[C@@H]1C[C@@H]([C@H](O)CC2CC(=O)NC(=O)C2)C(=O)[C@@H](C)C1 | 48 | 42 mm | 25 mm | 30 mm | 36 | 33 mm |  | 
2 | CC/C=C(\C)C(=O)CC(O)CC1CC(=O)NC(=O)C1 (stereo not given) | 30 | 28 mm | inactive | inactive | 10 | inactive | 34 | 38
3 | C[C@H]1C[C@H](C)C(=O)[C@@H]([C@H](O)CC2CC(=O)NC(=O)C2)C1 | 15 | inactive | inactive | 12 mm | 22 | 16 mm | 25 | 33
4 | Cn1sc(=O)n(Cc2ccccc2)c1=O | 9 | inactive | inactive | 8 mm | 10 | 9 mm | 10 | 11
